ChEMBL document CHEMBL2163267, “Novel N-linked aminopiperidine inhibitors of bacterial topoisomerase type II with reduced pK(a): antibacterial agents with an improved safety profile” (J Med Chem, 2012)
In brackets after ≈: the same amount, converted by molar mass.

How the values were obtained:
[1] = Dissociation constant, pKa of the compound by pH metric assay; assay type: physicochemical
Summary of the method: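 pH-metric titration on an automated titrator, run in triplicate. Accuracy about 0.02 log units.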

[2] = Inhibition of Escherichia coli DNA topoisomerase 4 subunit ParC/DNA topoisomerase 4 subunit ParE ATPase activity after 24 hrs by malachite green staining-based colorimetric assay
Pseudomonas aeruginosa = assay: Antibacterial activity against Pseudomonas aeruginosa PAO1 after 18 to 24 hrs by CLSI broth microdilution method; assay type: functional
[3] = Fraction unbound in human plasma at 10 uM by equilibrium dialysis method; assay type: ADME, cell-free
Summary of the method: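 Equilibrium dialysis. Compound at 10 μM in the plasma (donor) chamber against phosphate buffer, rotated at 37 °C for 16 h. Drug in the plasma and buffer samples quantified by LC-MS/MS after methanol protein precipitation with internal standard. Standard curve 10 nM to 10 μM.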

Staphylococcus aureus [4] = assay: Antibacterial activity against methicillin-susceptible Staphylococcus aureus after 18 to 24 hrs by CLSI broth microdilution method; assay type: functional
Escherichia coli = assay: Antibacterial activity against Escherichia coli W3110 after 18 to 24 hrs by CLSI broth microdilution method; assay type: functional
[5] = molecular target: T1, Voltage-gated inwardly rectifying potassium channel KCNH2 (Homo sapiens, UniProt Q12809); assay: Inhibition of human ERG by Ionworks assay
T1 sequence (Q12809 whole entry): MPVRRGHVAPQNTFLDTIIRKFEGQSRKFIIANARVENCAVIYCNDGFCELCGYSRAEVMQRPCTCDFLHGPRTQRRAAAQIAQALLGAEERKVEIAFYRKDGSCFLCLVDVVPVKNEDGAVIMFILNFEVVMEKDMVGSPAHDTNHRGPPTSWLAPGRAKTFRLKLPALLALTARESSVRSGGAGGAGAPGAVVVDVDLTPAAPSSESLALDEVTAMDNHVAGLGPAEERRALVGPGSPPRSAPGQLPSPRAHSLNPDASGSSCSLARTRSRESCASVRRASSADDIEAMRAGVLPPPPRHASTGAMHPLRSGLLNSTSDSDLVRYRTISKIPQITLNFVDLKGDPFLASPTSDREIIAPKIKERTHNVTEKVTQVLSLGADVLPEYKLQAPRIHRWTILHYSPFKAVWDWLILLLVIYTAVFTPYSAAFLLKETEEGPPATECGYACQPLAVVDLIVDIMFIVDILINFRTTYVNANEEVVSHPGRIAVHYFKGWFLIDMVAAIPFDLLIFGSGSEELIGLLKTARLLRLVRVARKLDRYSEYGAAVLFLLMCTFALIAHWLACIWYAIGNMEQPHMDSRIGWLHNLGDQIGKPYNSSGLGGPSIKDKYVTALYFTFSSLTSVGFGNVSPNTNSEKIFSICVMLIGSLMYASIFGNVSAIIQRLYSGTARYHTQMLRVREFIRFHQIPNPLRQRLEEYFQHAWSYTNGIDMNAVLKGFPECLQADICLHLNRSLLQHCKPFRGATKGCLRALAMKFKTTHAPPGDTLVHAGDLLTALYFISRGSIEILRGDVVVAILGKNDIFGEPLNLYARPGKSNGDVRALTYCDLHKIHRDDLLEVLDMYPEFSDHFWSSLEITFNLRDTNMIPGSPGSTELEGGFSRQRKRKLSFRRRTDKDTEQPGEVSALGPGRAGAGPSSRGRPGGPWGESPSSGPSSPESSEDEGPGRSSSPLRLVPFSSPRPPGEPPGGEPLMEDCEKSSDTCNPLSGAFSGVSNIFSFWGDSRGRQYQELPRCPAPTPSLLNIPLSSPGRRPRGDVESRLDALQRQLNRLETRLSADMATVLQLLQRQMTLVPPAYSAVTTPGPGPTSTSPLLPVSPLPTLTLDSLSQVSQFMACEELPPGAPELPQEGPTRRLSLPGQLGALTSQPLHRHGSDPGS

Streptococcus pneumoniae = assay: Antibacterial activity against penicillin-susceptible Streptococcus pneumoniae D39 after 18 to 24 hrs by CLSI broth microdilution method; assay type: functional
[6] = Octanol-phosphate buffer partition coefficient, log D of the compound at pH 7.4 by shake flask method; assay type: physicochemical
Summary of the method: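 Shake-flask partition between n-octanol and 10 mM phosphate buffer at pH 7.4. Shaken 1 h at 1200 rpm to reach equilibrium. Phases analysed by LC/UV, with MS for mass confirmation.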

Staphylococcus aureus [7] = assay: Antibacterial activity against vancomycin-resistant Staphylococcus aureus ARC 3186 after 18 to 24 hrs by CLSI broth microdilution method; assay type: functional
Summary of the method: (§1)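 CLSI broth microdilution in Mueller Hinton Broth 2. Inocula prepared from blood agar plates grown at 35 °C for 18–24 h. Compound in DMSO, 2% DMSO final, 11 doubling dilutions from 64 to 0.06 μg/mL. Plates read at 620 nm.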

Staphylococcus aureus [8] = assay: Antibacterial activity against linezolid-resistant Staphylococcus aureus ARC 3583 after 18 to 24 hrs by CLSI broth microdilution method; assay type: functional; summary of the method: as §1
[9] = molecular target: T1, Voltage-gated inwardly rectifying potassium channel KCNH2; assay: Displacement of [3H]-astemizole from human ERG expressed in HEK293 cells after 60 mins by liquid scintillation counter; assay type: cell-based

Compound	pKa [1]	IC50 [2]	MIC (Pseudomonas aeruginosa)	fraction unbound at 10 µM [3]	MIC (Staphylococcus aureus [4])	MIC (Escherichia coli)	MIC (Streptococcus pneumoniae)	logD [6]	IC50 [5]	MIC (Staphylococcus aureus [7])	MIC (Staphylococcus aureus [8])	IC50 [9]
COc1ccc2ncc(=O)n(CCN3CC[C@@H](NCc4cc5c(cn4)OCCO5)[C@@H](O)C3)c2c1	7.97	6 nM	> 8 µg/mL	0.14	0.06 µg/mL (≈ 0.128 µM)	1 µg/mL (≈ 2.14 µM)						
N#Cc1ccc2ccc(=O)n(CCN3CC[C@@H](NCc4cc5c(cn4)OCCO5)[C@@H](O)C3)c2c1		41 nM	> 8 µg/mL	0.24	0.06 µg/mL (≈ 0.13 µM)	1 µg/mL (≈ 2.17 µM)		0.45	117000 nM			
CC(=O)NC[C@H]1CN(c2ccc(N3CCOCC3)c(F)c2)C(=O)O1 [LINEZOLID]										1 µg/mL (≈ 2.96 µM)	16 µg/mL (≈ 47.4 µM)	
COc1ccc2ncc(=O)n(CCN3CC[C@@H](NCc4cc5c(cn4)OCCO5)[C@H](O)C3)c2c1 (single isomer, unassigned; enantiomer B)	7.4	3 nM	> 8 µg/mL	0.18	0.06 µg/mL (≈ 0.128 µM)	2 µg/mL (≈ 4.28 µM)	0.06 µg/mL (≈ 0.128 µM)					
N#Cc1ccc2ccc(=O)n(CCN3CC[C@H](NCc4cc5c(cn4)OCCO5)[C@@H](F)C3)c2c1 (single isomer, unassigned; enantiomer B)	6.66	16 nM	> 8 µg/mL	0.09	0.13 µg/mL (≈ 0.28 µM)	8 µg/mL (≈ 17.3 µM)	0.25 µg/mL (≈ 0.539 µM)	1.53	122000 nM			57000 nM
CN[C@H](CC(C)C)C(=O)N[C@H]1C(=O)N[C@@H](CC(N)=O)C(=O)N[C@H]2C(=O)N[C@H]3C(=O)N[C@H](C(=O)N[C@H](C(=O)O)c4cc(O)cc(O)c4-c4cc3ccc4O)[C@H](O)c3ccc(c(Cl)c3)Oc3cc2cc(c3O[C@@H]2O[C@H](CO)[C@@H](O)[C@H](O)[C@H]2O[C@H]2C[C@](C)(N)[C@H](O)[C@H](C)O2)Oc2ccc(cc2Cl)[C@H]1O [VANCOMYCIN]										> 64 µg/mL		
CO[C@H]1CN(CCn2c(=O)ccc3ccc(C#N)cc32)CC[C@H]1NCc1cc2c(cn1)OCCO2	7.99	55 nM	> 8 µg/mL	0.54	0.13 µg/mL (≈ 0.273 µM)	4 µg/mL (≈ 8.41 µM)	0.13 µg/mL (≈ 0.273 µM)	0.63	174000 nM			
COc1ccc2ncc(=O)n(CCN3CC[C@H](NCc4cc5c(cn4)OCCO5)[C@@H](F)C3)c2c1 (single isomer, unassigned; enantiomer B)	6.46	26 nM	> 8 µg/mL	0.09	0.06 µg/mL (≈ 0.128 µM)	8 µg/mL (≈ 17 µM)	0.13 µg/mL (≈ 0.277 µM)	1.68				
CO[C@H]1CN(CCn2c(=O)ccc3ccc(C#N)cc32)CC[C@@H]1NCc1cc2c(cn1)OCCO2 (single isomer, unassigned; enantiomer 1)	7.25	96 nM	> 8 µg/mL	0.13	0.25 µg/mL (≈ 0.526 µM)	8 µg/mL (≈ 16.8 µM)	0.5 µg/mL (≈ 1.05 µM)	1.07	176000 nM			
N#Cc1ccc2ccc(=O)n(CCN3CC[C@H](NCc4cc5c(cn4)OCCO5)[C@H](O)C3)c2c1	8	25 nM	> 8 µg/mL	0.19	0.06 µg/mL (≈ 0.13 µM)	1 µg/mL (≈ 2.17 µM)		0.46	156000 nM			
N#Cc1ccc2ccc(=O)n(CCN3CC[C@@H](NCc4cc5c(cn4)OCCO5)[C@@H](F)C3)c2c1		60 nM	> 8 µg/mL	0.2	0.13 µg/mL (≈ 0.28 µM)	4 µg/mL (≈ 8.63 µM)	0.13 µg/mL (≈ 0.28 µM)	0.97	199000 nM			> 200000 nM
COc1ccc2ncc(=O)n(CCN3CC[C@H](NCc4cc5c(cn4)OCCO5)[C@H](O)C3)c2c1		5 nM	8 µg/mL (≈ 17.1 µM)	0.19	0.03 µg/mL (≈ 0.0642 µM)	0.5 µg/mL (≈ 1.07 µM)						

The next lines start with results.

pKa [1]	IC50 [2]	MIC (Pseudomonas aeruginosa)	fraction unbound at 10 µM [3]	MIC (Staphylococcus aureus [4])	MIC (Escherichia coli)	MIC (Streptococcus pneumoniae)	logD [6]	Compound	IC50 [5]	MIC (Staphylococcus aureus [7])	MIC (Staphylococcus aureus [8])	IC50 [9]
7.45	45 nM	8 µg/mL (≈ 16.2 µM)	0.18	0.03 µg/mL (≈ 0.0607 µM)	1 µg/mL (≈ 2.02 µM)	0.13 µg/mL (≈ 0.263 µM)		COc1ccc2ncc(=O)n(CCN3CC[C@@H](NCc4ccc5c(n4)NC(=O)CO5)[C@H](OC)C3)c2c1 (single isomer, unassigned; enantiomer 1)	27000 nM			
7.53	35 nM	> 8 µg/mL	0.27	0.13 µg/mL (≈ 0.266 µM)	2 µg/mL (≈ 4.09 µM)	0.25 µg/mL (≈ 0.512 µM)	0.81	CO[C@@H]1CN(CCn2c(=O)ccc3ccc(C#N)cc32)CC[C@H]1NCc1ccc2c(n1)NC(=O)CO2 (single isomer, unassigned; enantiomer 1)				
	28 nM	8 µg/mL (≈ 16.4 µM)	0.5	0.13 µg/mL (≈ 0.266 µM)	1 µg/mL (≈ 2.05 µM)	0.5 µg/mL (≈ 1.02 µM)	0.32	CO[C@H]1CN(CCn2c(=O)ccc3ccc(C#N)cc32)CC[C@H]1NCc1ccc2c(n1)NC(=O)CO2				
8.01	76 nM	> 8 µg/mL	0.33	0.06 µg/mL (≈ 0.125 µM)	4 µg/mL (≈ 8.31 µM)	0.13 µg/mL (≈ 0.27 µM)	0.9	COc1ccc2ncc(=O)n(CCN3CC[C@@H](NCc4cc5c(cn4)OCCO5)[C@@H](OC)C3)c2c1	75000 nM			
6.86	< 9 nM	4 µg/mL (≈ 8.29 µM)	0.04	< 0.01 µg/mL	0.5 µg/mL (≈ 1.04 µM)	0.06 µg/mL (≈ 0.124 µM)	1.38	COc1ccc2ncc(=O)n(CCN3CC[C@H](NCc4ccc5c(n4)NC(=O)CO5)[C@@H](F)C3)c2c1 (single isomer, unassigned; enantiomer B)				
		8 µg/mL (≈ 16.6 µM)		0.03 µg/mL (≈ 0.0622 µM)	0.5 µg/mL (≈ 1.04 µM)	0.13 µg/mL (≈ 0.269 µM)		COc1ccc2ncc(=O)n(CCN3CC[C@H](NCc4ccc5c(n4)NC(=O)CO5)[C@H](F)C3)c2c1				
7	113 nM	> 8 µg/mL	0.11	0.25 µg/mL (≈ 0.519 µM)	8 µg/mL (≈ 16.6 µM)	0.25 µg/mL (≈ 0.519 µM)	1.27	COc1ccc2ncc(=O)n(CCN3CC[C@H](NCc4cc5c(cn4)OCCO5)[C@@H](OC)C3)c2c1 (single isomer, unassigned; enantiomer 1)	93000 nM			
8.17	76 nM	4 µg/mL (≈ 8.09 µM)	0.28	0.06 µg/mL (≈ 0.121 µM)	1 µg/mL (≈ 2.02 µM)	0.25 µg/mL (≈ 0.506 µM)		COc1ccc2ncc(=O)n(CCN3CC[C@@H](NCc4ccc5c(n4)NC(=O)CO5)[C@@H](OC)C3)c2c1	88000 nM			
	17 nM	2 µg/mL (≈ 4.21 µM)	0.21	0.25 µg/mL (≈ 0.527 µM)	0.5 µg/mL (≈ 1.05 µM)		0.11	N#Cc1ccc2ccc(=O)n(CCN3CC[C@H](NCc4ccc5c(n4)NC(=O)CO5)[C@H](O)C3)c2c1				
		8 µg/mL (≈ 16.6 µM)	0.25	0.03 µg/mL (≈ 0.0622 µM)	0.5 µg/mL (≈ 1.04 µM)	0.13 µg/mL (≈ 0.269 µM)	0.83	COc1ccc2ncc(=O)n(CCN3CC[C@@H](NCc4ccc5c(n4)NC(=O)CO5)[C@@H](F)C3)c2c1				
	23 nM	2 µg/mL (≈ 4.16 µM)	0.05	0.13 µg/mL (≈ 0.271 µM)	0.25 µg/mL (≈ 0.52 µM)		0.37	COc1ccc2ncc(=O)n(CCN3CC[C@@H](NCc4ccc5c(n4)NC(=O)CO5)[C@@H](O)C3)c2c1	152000 nM			
	17 nM	2 µg/mL (≈ 4.16 µM)	0.14	0.06 µg/mL (≈ 0.125 µM)	0.25 µg/mL (≈ 0.52 µM)		0.39	COc1ccc2ncc(=O)n(CCN3CC[C@H](NCc4ccc5c(n4)NC(=O)CO5)[C@H](O)C3)c2c1	172000 nM			
	15 nM	2 µg/mL (≈ 4.21 µM)	0.18	0.5 µg/mL (≈ 1.05 µM)	0.5 µg/mL (≈ 1.05 µM)		0.1	N#Cc1ccc2ccc(=O)n(CCN3CC[C@@H](NCc4ccc5c(n4)NC(=O)CO5)[C@@H](O)C3)c2c1				
